This note sets out measurements from ChEMBL document CHEMBL2150944, “Antimalarial activity of pyrroloiminoquinones from the Australian marine sponge Zyzzya sp” (J Med Chem, 2012).

Each structure is given as a SMILES string. The source made the active and inactive calls. No cut-off for these calls is given here.

For data set [1], the system named is HCT-116. The data set can be described thus: Cytotoxicity against human HCT116 cells. The class given is functional, cell-based.
The test system of data set [2] is XRS6. Put plainly: Cytotoxicity against Chinese hamster Xrs-6 cells. To be noted: Cricetulus griseus. Type of data set: cell-based.
Data set [3] is described as follows: Selectivity index, ratio of IC50 for human HEK293 cells to IC50 for chloroquine-sensitive Plasmodium falciparum 3D7. Type of data set: toxicity, cell-based. To be noted: read-out: Ratio IC50.
Data set [4] is described as follows: Selectivity index, ratio of IC50 for human HEK293 cells to IC50 for chloroquine-resistant Plasmodium falciparum Dd2. The class given is toxicity, cell-based. To be noted: read-out: Ratio IC50.
In data set [5] the test system is HEK293. The data set can be described thus: Cytotoxicity against human HEK293 cells assessed as growth inhibition after 72 hrs by Alamar blue assay. To be noted: HEK293, 72 h. The class given is cell-based. The procedure, abridged: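 HEK293 adherent cells (3000/well) were incubated with compound for 72 h at 37 °C and 5% CO2. Medium was removed, then 10% Alamar Blue was added for 5−6 h. Fluorescence was read at ex 535/em 590 nm. Inhibition was normalised to DMSO and 10 μM puromycin controls. IC50 came from nonlinear variable-slope regression of % inhibition against log dose.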
Background: The colour change of resazurin is a common sign of viable cells or microbes.

In data set [6] the test system is Plasmodium falciparum. The data set can be described thus: Antimalarial activity against chloroquine-sensitive Plasmodium falciparum 3D7 assessed as growth inhibition after 72 hrs by DAPI staining. To be noted: 3D7, 72 h. The class given is functional, organism-based. The procedure, abridged: (§1)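 P. falciparum 3D7 or Dd2 at 2% or 3% parasitemia, 0.3% hematocrit, exposed 72 h at 37 °C, 5% CO2. Staining with DAPI plus saponin and Triton X-100, 5 h at room temperature in the dark, then confocal imaging and automated counting of parasite spots. Percent inhibition is calculated against DMSO and 2 μM artemisinin controls.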

The subject of data set [7] is Plasmodium falciparum. Put plainly: Antimalarial activity against chloroquine-resistant Plasmodium falciparum Dd2 assessed as growth inhibition after 72 hrs by DAPI staining. Type of data set: functional, organism-based. To be noted: Dd2, 72 h. The procedure, abridged:
as §1

The test system of data set [8] is Plasmodium falciparum. Put plainly: Antimalarial activity against chloroquine-sensitive Plasmodium falciparum 3D7 ring stage assessed as growth inhibition at 204 nM after 10 hrs by [3H]-hypoxanthine incorporation assay. The class given is functional, organism-based. The method, boiled down:
(§2)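 Synchronous 3D7 rings (~10−16 h post-invasion) or trophozoites (~24−30 h post-invasion), 0.5% parasitemia, 5% hematocrit, exposed 4, 6 or 10 h to compound or 0.04% DMSO vehicle. Cultures are washed, plated in triplicate with 0.5 μCi 3H-hypoxanthine, and incorporation is counted after ~48−72 h. Percent growth is relative to matched vehicle controls, from at least two independent experiments.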

Data set [9] concerns Plasmodium falciparum. Put plainly: Antimalarial activity against chloroquine-sensitive Plasmodium falciparum 3D7 ring stage assessed as growth inhibition at 408 nM after 10 hrs by [3H]-hypoxanthine incorporation assay. Type of data set: functional, organism-based. The procedure, abridged:
as §2

The test system of data set [10] is Plasmodium falciparum. The data set can be described thus: Antimalarial activity against chloroquine-sensitive Plasmodium falciparum 3D7 trophozoite stage assessed as growth inhibition at 204 nM after 10 hrs by [3H]-hypoxanthine incorporation assay. The class given is functional, organism-based. The procedure, abridged:
as §2

The subject of data set [11] is Plasmodium falciparum. Put plainly: Antimalarial activity against chloroquine-sensitive Plasmodium falciparum 3D7 trophozoite stage assessed as growth inhibition at 408 nM after 10 hrs by [3H]-hypoxanthine incorporation assay. The class given is functional, organism-based. The procedure, abridged: as §2
Data set [12] relates to Plasmodium falciparum. Put plainly: Antimalarial activity against chloroquine-sensitive Plasmodium falciparum 3D7 ring stage assessed as growth inhibition at 75 nM after 10 hrs by [3H]-hypoxanthine incorporation assay. The class given is functional, organism-based. The method, boiled down: as §2
Data set [13] concerns Plasmodium falciparum. Put plainly: Antimalarial activity against chloroquine-sensitive Plasmodium falciparum 3D7 ring stage assessed as growth inhibition at 150 nM after 10 hrs by [3H]-hypoxanthine incorporation assay. The class given is functional, organism-based. The method, boiled down:
as §2

For data set [14], the system named is Plasmodium falciparum. Put plainly: Antimalarial activity against chloroquine-sensitive Plasmodium falciparum 3D7 trophozoite stage assessed as growth inhibition at 75 nM after 10 hrs by [3H]-hypoxanthine incorporation assay. Type of data set: functional, organism-based. The procedure, abridged:
as §2

Data set [15] relates to Plasmodium falciparum. The data set can be described thus: Antimalarial activity against chloroquine-sensitive Plasmodium falciparum 3D7 trophozoite stage assessed as growth inhibition at 150 nM after 10 hrs by [3H]-hypoxanthine incorporation assay. Type of data set: functional, organism-based. The method, boiled down: as §2
The target of data set [16] is DNA topoisomerase 2-alpha (Homo sapiens) (UniProt P11388). Put plainly: Inhibition of topoisomerase 2 by decatenation assay.
Chain of DNA topoisomerase 2-alpha (Homo sapiens) (P11388 whole entry): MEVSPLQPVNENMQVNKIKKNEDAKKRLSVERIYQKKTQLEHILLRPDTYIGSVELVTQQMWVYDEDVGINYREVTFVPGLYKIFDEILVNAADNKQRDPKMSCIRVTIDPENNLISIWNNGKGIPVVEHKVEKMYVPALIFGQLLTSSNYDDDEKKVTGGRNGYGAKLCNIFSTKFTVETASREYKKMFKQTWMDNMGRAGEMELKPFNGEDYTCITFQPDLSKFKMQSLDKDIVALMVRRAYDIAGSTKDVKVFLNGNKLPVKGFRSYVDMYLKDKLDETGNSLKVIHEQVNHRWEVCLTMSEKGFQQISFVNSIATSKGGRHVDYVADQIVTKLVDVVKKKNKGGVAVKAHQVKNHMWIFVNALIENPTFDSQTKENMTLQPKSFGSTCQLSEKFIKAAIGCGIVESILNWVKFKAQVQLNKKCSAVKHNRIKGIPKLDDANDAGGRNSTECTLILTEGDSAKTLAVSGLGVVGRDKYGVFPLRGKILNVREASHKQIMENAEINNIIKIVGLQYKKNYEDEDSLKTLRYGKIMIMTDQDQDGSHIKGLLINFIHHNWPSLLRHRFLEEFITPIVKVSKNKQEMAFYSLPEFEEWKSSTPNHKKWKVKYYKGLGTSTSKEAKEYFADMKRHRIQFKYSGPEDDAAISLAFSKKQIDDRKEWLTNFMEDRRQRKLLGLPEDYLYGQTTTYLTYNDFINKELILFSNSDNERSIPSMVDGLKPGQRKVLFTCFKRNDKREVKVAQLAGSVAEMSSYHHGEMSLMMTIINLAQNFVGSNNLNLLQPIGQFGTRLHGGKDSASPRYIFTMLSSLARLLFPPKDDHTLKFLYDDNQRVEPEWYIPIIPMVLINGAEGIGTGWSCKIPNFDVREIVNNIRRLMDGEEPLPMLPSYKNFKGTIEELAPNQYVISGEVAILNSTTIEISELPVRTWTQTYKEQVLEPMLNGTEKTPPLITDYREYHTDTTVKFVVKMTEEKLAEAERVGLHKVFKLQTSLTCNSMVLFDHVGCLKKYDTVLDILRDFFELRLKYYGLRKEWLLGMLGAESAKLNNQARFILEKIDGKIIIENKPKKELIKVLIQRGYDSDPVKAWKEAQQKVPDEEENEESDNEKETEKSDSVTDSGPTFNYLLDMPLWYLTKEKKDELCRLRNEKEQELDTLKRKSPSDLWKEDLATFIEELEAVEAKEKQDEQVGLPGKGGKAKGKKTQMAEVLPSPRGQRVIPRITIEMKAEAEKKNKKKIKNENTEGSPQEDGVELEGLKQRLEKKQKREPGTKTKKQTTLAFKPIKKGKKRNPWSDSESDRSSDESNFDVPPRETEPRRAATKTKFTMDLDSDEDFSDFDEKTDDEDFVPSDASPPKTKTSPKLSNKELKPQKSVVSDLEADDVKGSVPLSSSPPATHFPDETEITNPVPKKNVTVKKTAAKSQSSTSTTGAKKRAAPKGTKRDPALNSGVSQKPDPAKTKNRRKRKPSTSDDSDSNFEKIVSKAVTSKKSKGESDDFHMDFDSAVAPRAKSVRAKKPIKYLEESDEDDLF

Regarding `Cn1cc2ccnc3c2c1C(=O)C(N)=C3` [MAKALUVAMINE B], the results for the IC50 in data set [1] and in data set [2] were > 0.17 µM and 0.08 µM, respectively.
With `CN1CCc2c[nH]c3c2C1=CC(=O)C3=O` [DAMIRONES B], the selectivity ratio is > 10 in [3] and > 32 in data set [4]. The IC50 (commonly the concentration at which inhibition is half-maximal) was > 120 µM in data set [5], 12.2 µM in data set [6] and 3.8 µM in data set [7].
`CN1CCc2cn(C)c3c2C1=CC(=O)C3=O` [DAMIRONES A]: the selectivity ratio is > 63 in data set [3] and > 333 in data set [4]. Besides, the IC50 was > 120 µM in [5], 1.88 µM in [6] and 0.36 µM in data set [7].
On to `Cn1cc2c3c1C(=O)C(N/C=C/c1ccc(O)cc1)=CC3=NCC2` [MAKALUVAMINE E], for which the results for the IC50 in [1] and in [2] were > 0.17 µM and 0.08 µM, respectively.
In the case of `Cn1cc2c3c1C(=O)c1[nH]cc(-c4ccc(O)cc4)c1C3=[N+](C)CC2` [TSITSIKAMMAMINE C TRIFLUROACETATE], the selectivity ratio in data set [3] worked out at 276; in data set [4], 200. Also, the concentration for half-maximal inhibition (IC50) in [5] was 3.6 µM; in data set [6], 0.013 µM; in data set [7] it was 0.018 µM. Further, the “growth inhibition (GI)” value in [8], in [9], in [10] and in data set [11] was “Active” each time.
For the molecule `C[C@@H]1CC[C@H]2[C@@H](C)C(=O)O[C@@H]3O[C@@]4(C)CC[C@@H]1[C@]32OO4`, the “growth inhibition (GI)” value in data set [12], in data set [13], in data set [14] and in data set [15] was “Active” in each case.
With `O=C1C(NC2Cc3cc(Br)c(O)cc3S2)=CC2=NCCc3c[nH]c1c32` (stereo not given) [MAKALUVAMINE F], the IC50 is > 0.17 µM in data set [1] and 0.08 µM in data set [2]. Besides, it took 25 µM to reach the 90% level in data set [16] (IC90).
